Source: ChEMBL document CHEMBL4266059, “Synthesis of Cyanoenone-Modified Diterpenoid Analogs as Novel Bmi-1-Mediated Antitumor Agents” (ACS Med Chem Lett, 2018)
The source made the active and inactive calls. The rule behind the calls is not given here.

Key:
[1] = system: Mus musculus; experiment: Toxicity in nude mouse xenografted with human HCT116 cells assessed as abnormality in kidney at 5 to 10 mg/kg/day, ip for 18 days by hematoxylin and eosin staining based microscopic analysis; type: organism-based; conditions: in vivo, 432 h
Summary of the method: (§1)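 HCT116 subcutaneous xenografts in nude mice; mice randomized into groups of n = 6 and given vehicle (DMSO), test article or reference intraperitoneally daily for 18 days, then sacrificed. End points were excised tumor weight and volume, body weight, histology of heart, liver, spleen, lung and kidney, and immunohistochemistry of tumors for Ki67 and Bmi-1.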

[2] = system: HCT-116; experiment: Antiproliferative activity against human HCT116 cells after 72 hrs by SRB assay; type: functional, cell-based; conditions: HCT-116, 72 h
[3] = system: HCT-116; experiment: Inhibition of cancer stem cell proliferation in human HCT116 cells assessed as CD133/CD44-positive cell population at 1 uM after 48 hrs by flow cytometry (reference value: 85.1 to 86.6%); type: functional; set-up: scale not given: the % may be the effect or the level left
[4] = system: Mus musculus; experiment: Toxicity in nude mouse xenografted with human HCT116 cells assessed as change in body weight at 5 to 10 mg/kg/day, ip for 18 days; type: organism-based; conditions: in vivo, 432 h; summary of the method: as §1
[5] = system: Mus musculus; experiment: Toxicity in nude mouse xenografted with human HCT116 cells assessed as abnormality in heart at 5 to 10 mg/kg/day, ip for 18 days by hematoxylin and eosin staining based microscopic analysis; type: organism-based; conditions: in vivo, 432 h; summary of the method: as §1
[6] = system: Mus musculus; experiment: Toxicity in nude mouse xenografted with human HCT116 cells assessed as abnormality in liver at 5 to 10 mg/kg/day, ip for 18 days by hematoxylin and eosin staining based microscopic analysis; type: organism-based; conditions: in vivo, 432 h; summary of the method: as §1
[7] = system: HCT-116; experiment: Inhibition of colony formation in human HCT116 cells after 7 days by crystal violet staining based assay; type: functional, cell-based
Summary of the method: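 HCT116 colony formation assay over a concentration series; read-out was colony number and size.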

[8] = system: Mus musculus; experiment: Toxicity in nude mouse xenografted with human HCT116 cells assessed as abnormality in spleen at 5 to 10 mg/kg/day, ip for 18 days by hematoxylin and eosin staining based microscopic analysis; type: organism-based; conditions: in vivo, 432 h; summary of the method: as §1
[9] = system: HCT-116; experiment: Inhibition of cancer stem cell proliferation in human HCT116 cells assessed as decrease in CD133/CD44-positive cell population after 48 hrs by flow cytometry; type: functional, cell-based
Summary of the method: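 HCT116 cells, which coexpress CD133 and CD44; the CD133+/CD44+ stem-like population was quantified by flow cytometry after treatment over a concentration series.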

[10] = Selectivity index, ratio of IC50 for HAF to IC50 for human HCT8 cells; type: toxicity; conditions: HAF cells versus HCT8 cells, read-out: Ratio IC50
[11] = system: HCT-116; experiment: Inhibition of Bmi1 protein expression in human HCT116 cells after 8 hrs by Western blot analysis; type: functional, cell-based
[12] = system: HCT-116; experiment: Antitumor activity against human HCT116 cells xenografted in nude mouse assessed as tumor growth inhibition at 5 mg/kg/day, ip for 18 days; type: functional, organism-based; summary of the method: as §1
[13] = system: HCT-116; experiment: Antimigratory activity against human HCT116 cells at 0.5 uM after 24 hrs by crystal violet staining based transwell migration assay relative to control; type: functional
Summary of the method: (§2)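 HCT116 cells in transwell chambers; migration compared with untreated control (0 μM).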

[14] = system: Mus musculus; experiment: Decrease in Bmi1 expression in tumors of nude mouse xenografted with human HCT116 cells at 5 to 10 mg/kg/day, ip for 18 days by IHC analysis; type: functional, organism-based; summary of the method: as §1
[15] = Selectivity index, ratio of IC50 for HAF to IC50 for human HT-29 cells; type: toxicity; conditions: HAF cells versus HT-29 cells, read-out: Ratio IC50
[16] = system: HCT-116; experiment: Effect on total H2A protein expression in human HCT116 cells at 0.5 to 4 uM after 8 hrs by Western blot analysis; type: functional, cell-based
Summary of the method: (§3)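 HCT116 cells treated with test agents at the indicated concentrations for 8 h. Bmi-1, H2A-K119 ubiquitinated H2A (ub-H2A), total H2A and Ring1b detected by Western blot.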

[17] = system: HCT-116; experiment: Induction of apoptosis in human HCT116 cells at 1 uM after 48 hrs by Annexin V/propidium iodide staining based flow cytometry relative to control; type: functional
[18] = Antiproliferative activity against HAF after 72 hrs by SRB assay; set-up: species or system Homo sapiens
[19] = system: HCT-116; experiment: Antimigratory activity against human HCT116 cells at 1 uM after 24 hrs by crystal violet staining based transwell migration assay relative to control; type: functional; summary of the method: as §2
[20] = target: T1, Polycomb complex protein BMI-1 (Homo sapiens) (UniProt P35226); experiment: Inhibition of Bmi1 in human HCT116 cells assessed as reduction in H2A-K119Ub level after 8 hrs by Western blot analysis; type: cell-based; summary of the method: as §3
T1 sequence (whole entry): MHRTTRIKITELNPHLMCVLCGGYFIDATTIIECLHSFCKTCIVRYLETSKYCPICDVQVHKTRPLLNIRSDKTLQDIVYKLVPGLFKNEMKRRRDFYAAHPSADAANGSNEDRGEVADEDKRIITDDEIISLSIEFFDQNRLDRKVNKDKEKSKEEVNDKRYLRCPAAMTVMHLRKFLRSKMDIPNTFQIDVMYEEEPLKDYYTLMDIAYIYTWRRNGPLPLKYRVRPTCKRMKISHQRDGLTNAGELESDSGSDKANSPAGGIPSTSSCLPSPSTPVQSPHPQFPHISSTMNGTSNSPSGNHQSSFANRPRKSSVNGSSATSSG

[21] = system: Mus musculus; experiment: Toxicity in nude mouse xenografted with human HCT116 cells assessed as abnormality in lung at 5 to 10 mg/kg/day, ip for 18 days by hematoxylin and eosin staining based microscopic analysis; type: organism-based; conditions: in vivo, 432 h; summary of the method: as §1
[22] = system: HCT-116; experiment: Antitumor activity against human HCT116 cells xenografted in nude mouse assessed as reduction in Ki67 expression in tumor at 5 to 10 mg/kg/day, ip for 18 days by IHC analysis; type: functional, organism-based; summary of the method: as §1
[23] = system: HCT-8; experiment: Antiproliferative activity against human HCT8 cells after 72 hrs by SRB assay; type: functional, cell-based; conditions: HCT-8, 72 h
[24] = system: HCT-116; experiment: Effect on total Ring1b protein expression in human HCT116 cells at 0.5 to 4 uM after 8 hrs by Western blot analysis; type: functional, cell-based; summary of the method: as §3
[25] = Selectivity index, ratio of IC50 for HAF to IC50 for human HCT116 cells; type: toxicity; conditions: HAF cells versus HCT116 cells, read-out: Ratio IC50
[26] = system: HCT-116; experiment: Induction of apoptosis in human HCT116 cells after 48 hrs by Annexin V/propidium iodide staining based flow cytometry; type: functional, cell-based
Summary of the method: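 HCT116 cells treated for 48 h; apoptosis scored by flow cytometry as early and late apoptotic fractions, compared with untreated controls.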

[27] = system: HT-29; experiment: Antiproliferative activity against human HT-29 cells after 72 hrs by SRB assay; type: functional, cell-based; conditions: HT-29, 72 h
[28] = system: HCT-116; experiment: Antimigratory activity against human HCT116 cells after 24 hrs by crystal violet staining based transwell migration assay; type: functional, cell-based
Summary of the method: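 HCT116 cells were tested for migration through a transwell chamber at 0.5 and 1 μM, compared against an untreated (0 μM) control. Significance was assessed versus that control.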

## COc1cc2c(cc1C(=O)Nc1ccccc1OC(F)(F)F)CC[C@H]1C(C)(C)C(=O)C(C#N)=C[C@]21C
[1]
  Activity: Non-Toxic
[2]
  IC50: 0.25 µM
[3]
  Activity: 56.1%
[4]
  Activity: Non-Toxic
[5]
  Activity: Non-Toxic
[6]
  Activity: Non-Toxic
[7]
  inhibition: Dose-dependent effect
[8]
  Activity: Non-Toxic
[9]
  inhibition: Dose-dependent effect
[10]
  selectivity ratio: 7.3 to 13.1
[11]
  inhibition: Dose-dependent effect
[11]; HCT-116, 8 h
  IC50: 0.83 µM
[12]
  TGI: Active
[13]
  Activity: 30%
[14]
  Activity: Active
[15]
  selectivity ratio: 7.3 to 13.1
[16]
  Activity: inactive
[17]
  Activity: 20.29%
[18]
  IC50: 3.28 µM
[19]
  Activity: 70%
[20]
  inhibition: Dose-dependent effect
[21]
  Activity: Non-Toxic
[22]
  Activity: Active
[23]
  IC50: 0.36 µM
[24]
  Activity: inactive
[25]
  selectivity ratio: 7.3 to 13.1
[26]
  Activity: Dose-dependent effect
[27]
  IC50: 0.45 µM
[28]
  Activity: Dose-dependent effect
